In ChEMBL document CHEMBL1121813, “Dihydrochalcone sweeteners. A study of the atypical temporal phenomena” (1981):

Experiments:
Homo sapiens [1] = organism: Homo sapiens; assay: Percentage of judgments reporting an aftertaste at a concentration of 2000 ppm and character thereof; format: functional
Method in brief: (§1)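 Trained judges tasted aqueous solutions of the compounds, which had to be ≥95 weight percent pure and to have passed mutagenicity and single oral dose toxicity screening. The value is the percentage of panel judgments reporting an aftertaste. Where given, its character is recorded as sweet, bitter or bitter-sweet.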

Homo sapiens [2] = organism: Homo sapiens; assay: Number of taste judgments per compound; format: functional
Homo sapiens [3] = organism: Homo sapiens; assay: Experimentally determined perceived intensity of compound at a concentration of 2000 ppm (mean value); format: functional
Method in brief: (§2)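 Trained human sensory panel of judges tasted aqueous solutions of the compound. Samples had to be ≥95 weight % pure (HPLC, proton titration, Karl Fischer), non-mutagenic in five Salmonella typhimurium strains with and without microsomal activation, and non-toxic in a single-oral-dose mouse test. Perceived intensity (Ip) was read from time–intensity curves at 4- or 6-s intervals and averaged. Outliers at the 95% level were rejected by t-value. Values reported as mean (2Sm).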

Homo sapiens [4] = organism: Homo sapiens; assay: Percentage of judgments reporting an aftertaste at a concentration of 2000 ppm; format: functional; method in brief: as §1
Homo sapiens [5] = organism: Homo sapiens; assay: Intensity calculated on a weight basis relative to an 85500 ppm sucrose solution at a concentration of 2000 ppm (mean value); format: functional
Method in brief: (§3)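 Trained human panel tasted aqueous solutions of purity-checked (≥95 weight percent) compounds cleared for mutagenicity and mouse oral toxicity. Weight-basis intensity I_w = perceived intensity × (85500 ppm sucrose / compound concentration in ppm). The mean is reported with 2S_m limits; data deviating excessively at 95% confidence were rejected by the t-value method.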

Homo sapiens [6] = organism: Homo sapiens; assay: Salty character at a concentration of 2000 ppm (mean value); format: functional
Method in brief: (§4)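 Trained human sensory panel (Swartz method) tasted dilute aqueous solutions of the compounds, which had to be ≥95 weight percent pure and free of mutagenicity and toxicity. Taste character is reported as the mean value with 2S_m limits. Data deviating excessively at the 95% confidence level were rejected by the t-value method.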

Homo sapiens [7] = organism: Homo sapiens; assay: Bitter character at a concentration of 2000 ppm (mean value); format: functional
Method in brief: (§5)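 Trained human panel tasted aqueous solutions. Each judge reported whether there was an aftertaste and its character (sweet, bitter or bitter-sweet). The value is the percentage of judgments reporting a bitter aftertaste.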

Homo sapiens [8] = organism: Homo sapiens; assay: Other taste character at a concentration of 2000 ppm (mean value); format: functional
Method in brief: (§6)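 Trained human panel tasted aqueous solutions of each compound. Aftertaste is scored as the percentage of judgments reporting one, with its character coded sweet (s), bitter (b) or bitter-sweet (bs).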

Homo sapiens [9] = organism: Homo sapiens; assay: Intensity calculated on a molar basis relative to a 0.25 M sucrose solution at a concentration of 2000 ppm (mean value); format: functional
Method in brief: (§7)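 Trained human judges tasted aqueous solutions of the test compound; compounds were first required to be ≥95 weight percent pure and free of mutagenicity (five Salmonella typhimurium strains, ± microsomal activation) and of single oral dose mouse toxicity. Molar intensity I_m = perceived intensity × (0.25 M sucrose / compound molar concentration). The mean is reported with 2S_m limits; outliers were rejected at 95% confidence by t-value.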

Homo sapiens [10] = organism: Homo sapiens; assay: Sweet character at a concentration of 2000 ppm (mean value); format: functional; method in brief: as §4
Homo sapiens [11] = organism: Homo sapiens; assay: Sweet / Bitter character at a concentration of 2000 ppm (mean value); format: functional
Homo sapiens [12] = organism: Homo sapiens; assay: Sour character at a concentration of 2000 ppm (mean value); format: functional; method in brief: as §4
Homo sapiens [13] = organism: Homo sapiens; assay: Salty character at a concentration of 1011 ppm (mean value); format: functional
Homo sapiens [14] = organism: Homo sapiens; assay: Bitter character at a concentration of 1011 ppm (mean value); format: functional; method in brief: as §5
Homo sapiens [15] = organism: Homo sapiens; assay: Sweet character at a concentration of 1011 ppm (mean value); format: functional
Homo sapiens [16] = organism: Homo sapiens; assay: Experimentally determined perceived intensity of compound at a concentration of 1011 ppm (mean value); format: functional; method in brief: as §2
Homo sapiens [17] = organism: Homo sapiens; assay: Sweet / Bitter character at a concentration of 1011 ppm (mean value); format: functional
Homo sapiens [18] = organism: Homo sapiens; assay: Sour character at a concentration of 1011 ppm (mean value); format: functional
Homo sapiens [19] = organism: Homo sapiens; assay: Intensity calculated on a weight basis relative to an 85500 ppm sucrose solution at a concentration of 1011 ppm (mean value); format: functional; method in brief: as §3
Homo sapiens [20] = organism: Homo sapiens; assay: Percentage of judgments reporting an aftertaste at a concentration of 1011 ppm and character thereof; Bitter-sweet; format: functional; method in brief: as §1
Homo sapiens [21] = organism: Homo sapiens; assay: Other taste character at a concentration of 1011 ppm (mean value); format: functional; method in brief: as §6
Homo sapiens [22] = organism: Homo sapiens; assay: Intensity calculated on a molar basis relative to a 0.25 M sucrose solution at a concentration of 1011 ppm (mean value); format: functional; method in brief: as §7
Homo sapiens [23] = organism: Homo sapiens; assay: Intensity calculated on a weight basis relative to an 85500 ppm sucrose solution at a concentration of 249 ppm (mean value); format: functional; method in brief: as §3
Homo sapiens [24] = organism: Homo sapiens; assay: Sour character at a concentration of 249 ppm (mean value); format: functional
Homo sapiens [25] = organism: Homo sapiens; assay: Salty character at a concentration of 249 ppm (mean value); format: functional
Homo sapiens [26] = organism: Homo sapiens; assay: Percentage of judgments reporting an aftertaste at a concentration of 249 ppm and character thereof; format: functional; method in brief: as §1
Homo sapiens [27] = organism: Homo sapiens; assay: Sweet / Bitter character at a concentration of 249 ppm (mean value); 97/3; format: functional
Homo sapiens [28] = organism: Homo sapiens; assay: Sweet character at a concentration of 249 ppm (mean value); format: functional
Homo sapiens [29] = organism: Homo sapiens; assay: Other taste character at a concentration of 249 ppm (mean value); format: functional; method in brief: as §4
Homo sapiens [30] = organism: Homo sapiens; assay: Experimentally determined perceived intensity of compound at a concentration of 249 ppm (mean value); format: functional; method in brief: as §2
Homo sapiens [31] = organism: Homo sapiens; assay: Intensity calculated on a molar basis relative to a 0.25 M sucrose solution at a concentration of 249 ppm (mean value); format: functional; method in brief: as §7
Homo sapiens [32] = organism: Homo sapiens; assay: Bitter character at a concentration of 249 ppm (mean value); format: functional; method in brief: as §5
Homo sapiens [33] = organism: Homo sapiens; assay: Percentage of judgments reporting an aftertaste at a concentration of 90 ppm and character thereof; format: functional
Homo sapiens [34] = organism: Homo sapiens; assay: Intensity calculated on a molar basis relative to a 0.25 M sucrose solution at a concentration of 90 ppm (mean value); format: functional; method in brief: as §7
Homo sapiens [35] = organism: Homo sapiens; assay: Salty character at a concentration of 90 ppm (mean value); format: functional
Homo sapiens [36] = organism: Homo sapiens; assay: Experimentally determined perceived intensity of compound at a concentration of 90 ppm (mean value); format: functional; method in brief: as §2
Homo sapiens [37] = organism: Homo sapiens; assay: Bitter character at a concentration of 90 ppm (mean value); format: functional; method in brief: as §5
Homo sapiens [38] = organism: Homo sapiens; assay: Sweet / Bitter character at a concentration of 90 ppm (mean value); 91/9
Homo sapiens [39] = organism: Homo sapiens; assay: Sour character at a concentration of 90 ppm (mean value); format: functional
Homo sapiens [40] = organism: Homo sapiens; assay: Intensity calculated on a weight basis relative to an 85500 ppm sucrose solution at a concentration of 90 ppm (mean value); format: functional; method in brief: as §3
Homo sapiens [41] = organism: Homo sapiens; assay: Sweet character at a concentration of 90 ppm (mean value); format: functional
Homo sapiens [42] = organism: Homo sapiens; assay: Other taste character at a concentration of 90 ppm (mean value); format: functional; method in brief: as §4
Homo sapiens [43] = organism: Homo sapiens; assay: Intensity calculated on a weight basis relative to an 85500 ppm sucrose solution at a concentration of 252 ppm (mean value); format: functional; method in brief: as §3
Homo sapiens [44] = organism: Homo sapiens; assay: Sweet character at a concentration of 252 ppm (mean value); format: functional; method in brief: as §4
Homo sapiens [45] = organism: Homo sapiens; assay: Salty character at a concentration of 252 ppm (mean value); format: functional; method in brief: as §4
Homo sapiens [46] = organism: Homo sapiens; assay: Percentage of judgments reporting an aftertaste at a concentration of 252 ppm and character thereof; format: functional; method in brief: as §1
Homo sapiens [47] = organism: Homo sapiens; assay: Sour character at a concentration of 252 ppm (mean value); format: functional; method in brief: as §4
Homo sapiens [48] = organism: Homo sapiens; assay: Sweet / Bitter character at a concentration of 252 ppm (mean value); 6/94; format: functional
Homo sapiens [49] = organism: Homo sapiens; assay: Experimentally determined perceived intensity of compound at a concentration of 252 ppm (mean value); format: functional; method in brief: as §2
Homo sapiens [50] = organism: Homo sapiens; assay: Bitter character at a concentration of 252 ppm (mean value); format: functional; method in brief: as §5
Homo sapiens [51] = organism: Homo sapiens; assay: Other taste character at a concentration of 252 ppm (mean value); format: functional; method in brief: as §4
Homo sapiens [52] = organism: Homo sapiens; assay: Intensity calculated on a molar basis relative to a 0.25 M sucrose solution at a concentration of 252 ppm (mean value); format: functional; method in brief: as §7

COc1ccc(CCC(=O)c2c(O)cc(OC(CC(O)CO)C(=O)[O-])cc2O)cc1O.[Na+] (stereo unspecified)
Judgments (Homo sapiens [1]): 0
Judgments (Homo sapiens [2]): 1
IP (Homo sapiens [3]): 0

COc1ccc(C2OC[C@@H]3OC(O)[C@@H](O)[C@H](O)[C@H]3O2)cc1O (stereo partly specified)
Judgments (Homo sapiens [4]): 0
IW (Homo sapiens [5]): 10
Taste character (Homo sapiens [6]): 0
Judgments (Homo sapiens [2]): 1
Taste character (Homo sapiens [7]): 100
IP (Homo sapiens [3]): 0.3
Taste character (Homo sapiens [8]): 0
IM (Homo sapiens [9]): 10
Taste character (Homo sapiens [10]): 0
Taste character (Homo sapiens [11]): 0
Taste character (Homo sapiens [12]): 0

COc1ccc(CCc2noc3cc(OCCCS(=O)(=O)[O-])cc(O)c23)cc1O.[K+]
Taste character (Homo sapiens [13]): 0
Taste character (Homo sapiens [14]): 38
Taste character (Homo sapiens [15]): 41
IP (Homo sapiens [16]): 0.49
Taste character (Homo sapiens [17]): 52
Taste character (Homo sapiens [18]): 0
Judgments (Homo sapiens [2]): 12
IW (Homo sapiens [19]): 41
Judgments (Homo sapiens [20]): 100
Taste character (Homo sapiens [21]): 21
IM (Homo sapiens [22]): 56

COc1ccc(CCC(=O)c2c(O)cc(OCC(=O)CC(=O)[O-])cc2O)cc1O.[Na+]
IW (Homo sapiens [23]): 310
Taste character (Homo sapiens [24]): 0
Taste character (Homo sapiens [25]): 0
Judgments (Homo sapiens [2]): 24
Judgments (Homo sapiens [26]): 100
Taste character (Homo sapiens [27]): 97
Taste character (Homo sapiens [28]): 85
Taste character (Homo sapiens [29]): 12
IP (Homo sapiens [30]): 0.89
IM (Homo sapiens [31]): 380
Taste character (Homo sapiens [32]): 3

COc1ccc(CCC(=O)c2c(O)cc(O)cc2O)cc1O
Judgments (Homo sapiens [33]): 70
Judgments (Homo sapiens [2]): 10
IM (Homo sapiens [34]): 750
Taste character (Homo sapiens [35]): 5
IP (Homo sapiens [36]): 0.89
Taste character (Homo sapiens [37]): 8
Taste character (Homo sapiens [38]): 91
Taste character (Homo sapiens [39]): 0
IW (Homo sapiens [40]): 850
Taste character (Homo sapiens [41]): 83
Taste character (Homo sapiens [42]): 4

CNc1ccc(CCC(=O)c2c(O)cc(OCC(=O)[O-])cc2O)cc1O.[Na+]
Judgments (Homo sapiens [1]): 0
Judgments (Homo sapiens [2]): 1
IP (Homo sapiens [3]): 0

COc1ccc(CCC(=O)c2c(O)cc(OCC(=O)[O-])cc2O)cc1N.[Na+]
IW (Homo sapiens [43]): 200
Taste character (Homo sapiens [44]): 5
Taste character (Homo sapiens [45]): 1
Judgments (Homo sapiens [46]): 58
Taste character (Homo sapiens [47]): 0
Taste character (Homo sapiens [48]): 6
Judgments (Homo sapiens [2]): 12
IP (Homo sapiens [49]): 0.08
Taste character (Homo sapiens [50]): 79
Taste character (Homo sapiens [51]): 15
IM (Homo sapiens [52]): 230
